For orientation: IC50 means the point on the concentration scale where inhibition reaches its midpoint. A word on the CL/F: it is the apparent clearance, not corrected for the fraction that reaches the circulation. The term inhibition denotes the percentage by which the read-out fell short of the control. A higher inhibition goes with a response far below the control. A word on the bioavailability: it is dose-corrected exposure relative to a reference, in per cent. A low value points to little systemic uptake. One may read the clearance as a measure of how efficiently the substance is removed, as volume per time. Low readings indicate inefficient removal, high ones efficient removal. Broadly, the half-life is the time in which the quantity being followed falls by half. Low readings indicate fast loss, high ones slow loss. A word on the AUC(0-t): it is exposure summed from dosing to a finite time, without extrapolation to infinity. Read a high AUC(0-t) as more exposure.

The record followed here is ChEMBL document CHEMBL3102803, “Design, synthesis, and biological evaluation of novel piperidine-4-carboxamide derivatives as potent CCR5 inhibitors” (Eur J Med Chem, 2014).

One data set relates to HEK293. Kind of data set: Cytotoxicity against HEK293 cells at 50 uM after 7 hrs by CCK-8 assay. The settings on record: human, hek293, 7 h. In kind it is cell-based. The method in brief:
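HEK293 cells at 5000 cells/well preincubated 24 h at 37 °C in 5% CO2, then exposed to compound for 7 h. CCK-8 reagent added, plates incubated a further 2 h at 37 °C, and absorbance read at […].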

Data set [1] concerns the target T1, C-C chemokine receptor type 5 (Homo sapiens, UniProt P51681). Kind of data set: Inhibition of CCR5 (unknown origin) expressed in CHO cells assessed as inhibition of RANTES-induced intracellular Ca2+ mobilization after 10 mins by Fluo-4 AM staining-based fluorescence assay. The data set is classed as functional, cell-based. (Calcium flux is commonly read through the fluorescence of an indicator in the cells.)

Data set [2] has as its system Human immunodeficiency virus 1. Kind of data set: Antiviral activity against HIV-1 infected in human SupT1 cells assessed as inhibition of viral infectivity after 48 hrs by luciferase reporter gene assay. In kind it is functional, organism-based. The settings on record: Human immunodeficiency virus 1, SUP-T1, 48 h. Summed up:
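Pseudovirions made by co-transfecting 293T cells with pNL-Luc-E- and pENV-R5. Supernatant collected at 48 h, filtered, and capsid protein quantified by p24 antigen-capture ELISA. SupT1 cells (1 × 10^5) infected with supernatant in the presence of compound, lysed 48 h post-infection, and firefly luciferase activity measured.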
A general note: In a reporter assay the amount or activity of a reporter protein is the signal.

Data set [3] in a line: Plasma clearance in Sprague-Dawley rat at 25 mg/kg, po. The data set is classed as ADME, organism-based. On the set-up: dose 25 mg/kg, route oral.
The test system of the next data set is Rattus norvegicus. Description: Volume of distribution at steady state in Sprague-Dawley rat at 25 mg/kg, po. The data set is classed as ADME, organism-based. Also on record: dose 25 mg/kg, route oral. The following applies: in vivo.
A further data set concerns the target hERG (KCNH2) (Homo sapiens, UniProt Q12809). Description: Inhibition of human ERG at 3 uM by patch clamp assay.
The nature of data set [4]: Oral bioavailability in Sprague-Dawley rat at 25 mg/kg. In kind it is ADME, organism-based. The settings on record: in vivo.
A short description of data set [5]: Plasma clearance in Sprague-Dawley rat at 4 mg/kg, iv. The data set is classed as ADME, organism-based. On the set-up: dose 4 mg/kg, route intravenous.
A short description of data set [6]: Volume of distribution at steady state in Sprague-Dawley rat at 4 mg/kg, iv. The data set is classed as ADME, organism-based. Also on record: dose 4 mg/kg, route intravenous. The following applies: in vivo, read-out: Vdss.
Data set [7] can be described thus: Half life in Sprague-Dawley rat at 4 mg/kg, iv. In kind it is ADME, organism-based. The following applies: in vivo. On the set-up: dose 4 mg/kg, route intravenous.
Data set [8] can be described thus: AUC (0 to 24 hrs) in Sprague-Dawley rat at 25 mg/kg, po. The data set is classed as ADME, organism-based. Also on record: time < 24 hr, dose 25 mg/kg, route oral. The following applies: plasma.
Data set [9] can be described thus: AUC (0 to 24 hrs) in Sprague-Dawley rat at 4 mg/kg, iv. The data set is classed as ADME, organism-based. Also on record: time < 24 hr, dose 4 mg/kg, route intravenous. The settings on record: plasma.
A short description of data set [10]: Half life in Sprague-Dawley rat at 25 mg/kg, po. The data set is classed as ADME, organism-based. Also on record: dose 25 mg/kg, route oral. The following applies: in vivo.
The target of data set [11] is T1, C-C chemokine receptor type 5. Kind of data set: Antagonist activity at CCR5 (unknown origin) expressed in CHO cell membranes assessed as inhibition of RANTES-stimulated [35S]-GTPgammaS binding after 1 hr by liquid scintillation counting analysis. The data set is classed as functional. A general note: GTPγS resists hydrolysis and so accumulates on activated G proteins.

T1 sequence (P51681 whole entry): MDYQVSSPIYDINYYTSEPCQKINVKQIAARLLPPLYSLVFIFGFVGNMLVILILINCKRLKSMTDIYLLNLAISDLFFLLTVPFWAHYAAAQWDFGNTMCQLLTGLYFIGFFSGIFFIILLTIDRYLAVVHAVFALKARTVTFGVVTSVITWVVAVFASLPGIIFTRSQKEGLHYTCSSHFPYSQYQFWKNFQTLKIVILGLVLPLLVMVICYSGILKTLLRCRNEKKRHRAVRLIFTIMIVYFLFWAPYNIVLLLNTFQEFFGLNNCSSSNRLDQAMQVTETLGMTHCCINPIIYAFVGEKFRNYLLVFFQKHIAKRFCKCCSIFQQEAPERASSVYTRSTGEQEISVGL
Chain of hERG (KCNH2) (Q12809 whole entry): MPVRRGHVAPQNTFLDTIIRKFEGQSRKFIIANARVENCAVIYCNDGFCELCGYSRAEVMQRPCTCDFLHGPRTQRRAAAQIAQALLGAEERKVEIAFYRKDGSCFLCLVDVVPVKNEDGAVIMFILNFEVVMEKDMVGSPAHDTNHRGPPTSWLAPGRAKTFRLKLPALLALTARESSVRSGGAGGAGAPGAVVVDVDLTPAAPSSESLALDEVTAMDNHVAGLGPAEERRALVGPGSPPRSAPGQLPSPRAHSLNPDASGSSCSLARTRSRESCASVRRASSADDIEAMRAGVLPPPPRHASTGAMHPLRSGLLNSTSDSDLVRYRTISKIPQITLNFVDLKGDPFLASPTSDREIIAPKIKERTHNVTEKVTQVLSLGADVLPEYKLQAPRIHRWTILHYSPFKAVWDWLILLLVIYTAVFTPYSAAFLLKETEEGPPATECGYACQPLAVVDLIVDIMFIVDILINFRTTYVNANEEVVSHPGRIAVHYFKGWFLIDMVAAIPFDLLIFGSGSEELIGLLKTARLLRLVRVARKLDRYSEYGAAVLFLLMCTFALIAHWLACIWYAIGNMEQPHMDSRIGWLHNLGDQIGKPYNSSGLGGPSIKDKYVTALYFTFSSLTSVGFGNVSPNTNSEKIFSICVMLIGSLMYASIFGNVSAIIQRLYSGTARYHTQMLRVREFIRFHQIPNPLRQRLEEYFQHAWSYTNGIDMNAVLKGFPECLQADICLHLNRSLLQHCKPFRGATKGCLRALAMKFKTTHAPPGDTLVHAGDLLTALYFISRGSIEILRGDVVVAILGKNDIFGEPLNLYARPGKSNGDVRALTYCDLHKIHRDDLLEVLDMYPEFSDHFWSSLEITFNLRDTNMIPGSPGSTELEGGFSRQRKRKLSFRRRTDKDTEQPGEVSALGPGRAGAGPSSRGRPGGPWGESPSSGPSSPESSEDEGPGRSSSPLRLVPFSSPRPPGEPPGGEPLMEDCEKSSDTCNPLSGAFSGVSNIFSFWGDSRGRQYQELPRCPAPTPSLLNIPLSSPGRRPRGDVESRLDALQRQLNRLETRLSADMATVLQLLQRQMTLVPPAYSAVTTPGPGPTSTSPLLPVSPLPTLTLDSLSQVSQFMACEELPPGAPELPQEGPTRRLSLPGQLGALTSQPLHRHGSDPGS

As to `CCN(Cc1ccc(C)cc1)C(=O)C1CCN(CCCN(C(=O)C2CCN(C(C)=O)CC2)c2cccc(Cl)c2)CC1`, the Activity result in the data set with HEK293 is listed as “Non-toxic”. Also, in [1], the IC50 stood at 202 nM.

As to `CC(=O)N1CCC(C(=O)N(CCCN2CCC(C(=O)NCc3ccc(F)cc3)CC2)c2cccc(Cl)c2)CC1`, in the data set with HEK293, the Activity result is given as “Non-toxic”. Moreover, the IC50 in data set [1] turned out to be 35.5 nM.

On to `CC(=O)N1CCC(C(=O)N(CCCN2CCC(C(=O)NCCc3ccc(Cl)cc3)CC2)c2cccc(Cl)c2)CC1`, for which the Activity result in the data set with HEK293 is given as “Non-toxic”. Also, the IC50 in data set [1] turned out to be 86.7 nM.

On to `Cc1nnc(C(C)C)n1[C@H]1C[C@H]2CC[C@@H](C1)N2CC[C@H](NC(=O)C1CCC(F)(F)CC1)c1ccccc1` [MARAVIROC], for which, in data set [2], the 50% inhibitory concentration (IC50) came to 1.1 nM.

Regarding `CC(=O)N1CCC(C(=O)N(CCCN2CCC(C(=O)N(C)Cc3ccccc3)CC2)c2cccc(Cl)c2)CC1`, in the data set with HEK293, the Activity entry is given as “Non-toxic”. Besides, the IC50 in data set [1] came to 64.1 nM.

Take `CCN(CCc1ccc(F)cc1)C(=O)C1CCN(CCCN(C(=O)C2CCN(C(C)=O)CC2)c2cccc(Cl)c2)CC1`: in the data set with HEK293, the Activity entry is “Non-toxic”. The IC50 in data set [1] came to 152 nM.

Consider `CC(=O)N1CCC(C(=O)N(CCCN2CCC(C(=O)NCCc3ccccc3)CC2)c2cccc(Cl)c2)CC1`, for which the Activity result in the data set on HEK293 is listed as “Non-toxic”. Besides, in [1], the IC50 came to 76 nM.

`CC(=O)N1CCC(C(=O)N(CCCN2CCC(C(=O)NCc3ccc(Cl)cc3)CC2)c2cccc(Cl)c2)CC1`: in the data set on HEK293, the Activity entry is on record as “Non-toxic”. Besides, the IC50 stood at 25.5 nM in data set [1] and 94.1 nM in data set [2].

`CCN(Cc1ccc(Cl)cc1)C(=O)C1CCN(CCCN(C(=O)C2CCN(C(C)=O)CC2)c2cccc(Cl)c2)CC1`: the Activity result in the data set with HEK293 is given as “Non-toxic”. Further, in data set [1], the IC50 turned out to be 93.5 nM.

Turning to `CCN(Cc1ccccc1)C(=O)C1CCN(CCCN(C(=O)C2CCN(C(C)=O)CC2)c2cccc(Cl)c2)CC1`, the Activity result with HEK293 was “Non-toxic”. In addition, the IC50 in [1] amounted to 525 nM.

In the case of `CCN(Cc1ccc(C#N)cc1)C(=O)C1CCN(CCCN(C(=O)C2CCN(C(C)=O)CC2)c2cccc(Cl)c2)CC1`, the Activity result in the data set on HEK293 is given as “Non-toxic”. Further, the IC50 in data set [1] is 473 nM.

The compound `CC(=O)N1CCC(C(=O)N(CCCN2CCC(C(=O)NCc3ccccc3)CC2)c2cccc(Cl)c2)CC1` showed a CL/F in data set [3] of 148 mL/min/kg. In the data set with Rattus norvegicus, this compound returned a Vdss of 8.99 L/kg. The compound further showed an inhibition at 3 µM on hERG (KCNH2) of 15.2%. Besides, the bioavailability in [4] was determined as 15%. The clearance in data set [5] is 20.8 mL/min/kg. In addition, the Activity result with HEK293 is on record as “Non-toxic”. Further, the Vd in data set [6] was found to be 1.23 L/kg. For the same compound, the figures for the half-maximal inhibitory concentration (IC50) in [1] and in data set [2] were 25.7 nM and 73 nM, respectively. Moreover, the values for the half-life in data set [7] and in [10] were 44.4 min and 42.6 min, respectively. Moreover, the AUC(0-t) at 24 h in [8] was 3130 ng·h/mL; in data set [9], 3250 ng·h/mL.

`CC(=O)N1CCC(C(=O)N(CCCN2CCC(C(=O)Nc3ccccc3)CC2)c2cccc(Cl)c2)CC1`: the Activity result in the data set with HEK293 is “Non-toxic”. The IC50 in data set [1] is > 1000 nM.

For `CCN(C(=O)C1CCN(CCCN(C(=O)C2CCN(C(C)=O)CC2)c2cccc(Cl)c2)CC1)c1ccccc1`, the Activity result in the data set with HEK293 is on record as “Non-toxic”. The IC50 in [1] was > 1000 nM.

Take `CCN(C(=O)Cc1ccccc1)C1CCN(CCCN(C(=O)C2CCN(C(C)=O)CC2)c2cccc(Cl)c2)CC1`: the IC50 came out at 7 nM in data set [11] and 252 nM in data set [1].

As to `CC(=O)N1CCC(C(=O)N(CCCN2CCC(C(=O)NCc3ccc(C#N)cc3)CC2)c2cccc(Cl)c2)CC1`, in the data set on HEK293, the Activity entry was “Non-toxic”. In addition, in data set [1], the IC50 worked out at 75.3 nM.

In the case of `CCN(Cc1ccc(F)cc1)C(=O)C1CCN(CCCN(C(=O)C2CCN(C(C)=O)CC2)c2cccc(Cl)c2)CC1`, in the data set with HEK293, the Activity result is recorded as “Non-toxic”. In addition, in data set [1], the IC50 worked out at 320 nM.

As to `CCN(CCc1ccccc1)C(=O)C1CCN(CCCN(C(=O)C2CCN(C(C)=O)CC2)c2cccc(Cl)c2)CC1`, in the data set with HEK293, the Activity result is reported as “Non-toxic”. Further, in [1], the IC50 is 26.4 nM.

On to `CC(=O)N1CCC(C(=O)N(CCCN2CCC(C(=O)NCCc3ccc(F)cc3)CC2)c2cccc(Cl)c2)CC1`, for which the Activity entry in the data set on HEK293 is recorded as “Non-toxic”. Moreover, in [1], the IC50 worked out at 197 nM.

In the case of `CCN(CCc1ccc(Cl)cc1)C(=O)C1CCN(CCCN(C(=O)C2CCN(C(C)=O)CC2)c2cccc(Cl)c2)CC1`, the Activity result with HEK293 was “Non-toxic”. Besides, the IC50 in data set [1] amounted to 126 nM.
